# Assay results collected from several papers.
# Compare with care: the assays were run in different laboratories.
# Target: STE20-like serine/threonine-protein kinase (SLK, Homo sapiens, UniProt Q9H2G2)
SMILES,assay,test system,setting,quantity,result
Cn1c2c(c3ccccc31)C(C#N)C(C)(C)NC2=O (stereo not shown),"thermal stability, DSF",,10 µM,ΔTm,-0.1 °C
O=C1NC(c2ccccn2)Sc2ccccc21 (stereo not shown),"cell-free assay, competition with immobilised ligand",,1 µM,remaining binding,76%
CCN1CCN(Cc2ccc(NC(=O)c3ccc(C)c(Oc4ccnc5[nH]ccc45)c3)cc2C(F)(F)F)CC1,"target engagement in cells, inhibitor, chemoproteomics",Huh-7,1 µM,inhibition,-70.4%
CN1CCN(c2cnc3c(C4CCN(C(=O)c5ccc(OC(F)(F)F)cc5N)CC4)ncnc3c2)CC1,"cell-free assay, competition with immobilised ligand",,1 µM,remaining binding,96%
Cn1c2c(c3ccc(Cl)c(Cl)c31)C(C#N)C1(CCNCC1)NC2=O (racemic),"thermal stability, DSF",,10 µM,ΔTm,-0.1 °C
COc1cc2nccc(Oc3ccc(NC(=O)Nc4ccc(F)cc4F)c(F)c3)c2cc1OC,"thermal stability, DSF",,10 µM,ΔTm,5 to 10 °C
O=C1NC(=O)c2cc(Nc3ccc(F)cc3)c(Nc3ccc(F)cc3)cc21,cell-free assay,,0.5 µM,remaining signal,65.5%
Cc1ccc(C(=O)Nc2ccc(CN3CCN(C)CC3)c(C(F)(F)F)c2)cc1C#Cc1cnc2cccnn12,"enzyme activity, inhibitor",,23.5 nM,remaining activity,7%
CC(=O)C1=C(C)N(c2cccc(C(F)(F)F)c2)C(=O)N[C@@H]1c1ccc(C#N)nc1,"cell-free assay, competition with immobilised ligand",,1 µM,remaining binding,98.4%
O=C(Nc1cnn(-c2csc(C(=O)NC3COC3)c2)c1)Nc1ccccc1Cl,"enzyme activity, inhibitor",,5 µM,remaining activity,89.7%
N#CCCc1ccc2c(c1)-c1[nH]c3ccc([N+](=O)[O-])cc3c1CC(=O)N2,cell-free assay,,0.5 µM,remaining signal,87.2%
CC1(C)NC(=O)c2[nH]c3c(Cl)c(Cl)ccc3c2C1C#N (stereo not shown),"thermal stability, DSF",,10 µM,ΔTm,-0.5 °C
O=C(O)c1cc(-c2ccc(C3CCNCC3)cc2)c2ccc(-c3ccc(C(F)(F)F)cc3)cc2c1,"cell-free assay, competition with immobilised ligand",,1 µM,remaining binding,100%
COc1cc(-c2cc(-c3ccc(N4CCNCC4)cc3)cnc2C)cc(OC)c1OC,"enzyme activity, inhibitor",,1 µM,inhibition,43%
Cc1c(C(=O)O)cc(-c2ccc(C3CCNCC3)cc2)c2ccc(-c3ccc(C(F)(F)F)cc3)cc12,"binding, competition with immobilised ligand",,1 µM,remaining binding,100%
CS(=O)(=O)CCNCc1ccc(-c2ccc3ncnc(Nc4ccc(OCc5cccc(F)c5)c(Cl)c4)c3c2)o1,cell-free assay,,0.5 µM,remaining signal,85.1%
